Measurements from ChEMBL document CHEMBL1155867, “Synthesis and evaluation of alpha,alpha'-disubstituted phenylacetate derivatives for T-type calcium channel blockers” (Bioorg Med Chem Lett, 2008).
Blank lines part the entries; values can stand above or below the compound they belong to.

Assays:
[1] = target: T1, Voltage-dependent T-type calcium channel subunit alpha-1G (Homo sapiens, UniProt O43497); assay: Antagonist activity at T type calcium channel alpha1G expressed in HEK293 cells assessed as inhibition of peak currents at 10 uM by whole-cell patch-clamp method; assay type: functional, cell-based
[2] = target: T1, Voltage-dependent T-type calcium channel subunit alpha-1G; assay: Antagonist activity at T type calcium channel alpha1G expressed in HEK293 cells assessed as inhibition of peak currents at 1 uM by whole-cell patch-clamp method; assay type: functional, cell-based
[3] = target: T1, Voltage-dependent T-type calcium channel subunit alpha-1G; assay: Antagonist activity at T type calcium channel alpha1G expressed in HEK293 cells assessed as inhibition of peak currents by whole-cell patch-clamp method; assay type: functional, cell-based
In short: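 Whole-cell patch clamp on HEK293 cells expressing alpha1G. External solution contained 140 mM NaCl, CaCl2, 10 mM Hepes and 10 mM glucose at pH 7.4. Pipettes were 3–4 MΩ, with Mg-ATP in the internal solution. Currents were evoked every 15 s by a 50 ms step from −100 to −30 mV. IC50 came from dose–response fits of peak current inhibition.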

[4] = Inhibition of L type calcium channel at 1 uM
[5] = Ratio of Cmax for mouse brain to Cmax for mouse plasma at 50 mg/kg, po; assay type: ADME, organism-based; design: dose 50 mg/kg, route oral
[6] = Tmax in mouse brain at 50 mg/kg, po; assay type: ADME, organism-based; design: dose 50 mg/kg, route oral
In short: (§1)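 Single oral gavage dose of 50 mg/kg to mice. Vehicle was DMA/Cremophor EL/PBS (10/10/80 v/v %). Plasma and brain were sampled. AUC0–t was calculated by the linear trapezoidal rule, and brain/plasma ratio was taken as AUCbrain/AUCplasma.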

[7] = target: T1, Voltage-dependent T-type calcium channel subunit alpha-1G; assay: Antagonist activity at T type calcium channel alpha1G expressed in HEK293 cells assessed as inhibition of peak currents by whole-cell patch-clamp method
[8] = Metabolic stability in mouse liver; assay type: ADME, tissue-based; conditions: liver (preparation not stated)
[9] = AUC (0 to t) in mouse brain at 50 mg/kg, po; assay type: ADME, organism-based; design: dose 50 mg/kg, route oral; in short: as §1
[10] = Ratio of AUC (0 to t) for mouse brain to AUC (0 to t) for mouse plasma at 50 mg/kg, po; assay type: ADME, organism-based; design: dose 50 mg/kg, route oral
In short: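 Mice got a single oral 50 mg/kg dose in DMA/Cremophor EL/PBS (10/10/80 v/v %). Plasma and brain levels were measured to give Tmax, Cmax and AUC0–t, with AUC by the linear trapezoidal rule. Brain/plasma ratio taken from the brain and plasma parameters (B/P = AUC_brain/AUC_plasma).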

[11] = Cmax in mouse brain at 50 mg/kg, po; assay type: ADME, organism-based; design: dose 50 mg/kg, route oral; in short: as §1
[12] = Selectivity for T type calcium channel alpha1G over L type calcium channel
[13] = Ratio of IC50 for human ERG channel to IC50 for T type calcium channel alpha1G
[14] = target: Voltage-gated inwardly rectifying potassium channel KCNH2 (Homo sapiens, UniProt Q12809); assay: Inhibition of human ERG channel
[15] = Tmax in mouse plasma at 50 mg/kg, po; assay type: ADME, organism-based; design: dose 50 mg/kg, route oral; in short: as §1
[16] = Cmax in mouse plasma at 50 mg/kg, po; assay type: ADME, organism-based; design: dose 50 mg/kg, route oral; in short: as §1
[17] = AUC (0 to t) in mouse plasma at 50 mg/kg, po; assay type: ADME, organism-based; design: dose 50 mg/kg, route oral; in short: as §1

T1 sequence (O43497 whole entry): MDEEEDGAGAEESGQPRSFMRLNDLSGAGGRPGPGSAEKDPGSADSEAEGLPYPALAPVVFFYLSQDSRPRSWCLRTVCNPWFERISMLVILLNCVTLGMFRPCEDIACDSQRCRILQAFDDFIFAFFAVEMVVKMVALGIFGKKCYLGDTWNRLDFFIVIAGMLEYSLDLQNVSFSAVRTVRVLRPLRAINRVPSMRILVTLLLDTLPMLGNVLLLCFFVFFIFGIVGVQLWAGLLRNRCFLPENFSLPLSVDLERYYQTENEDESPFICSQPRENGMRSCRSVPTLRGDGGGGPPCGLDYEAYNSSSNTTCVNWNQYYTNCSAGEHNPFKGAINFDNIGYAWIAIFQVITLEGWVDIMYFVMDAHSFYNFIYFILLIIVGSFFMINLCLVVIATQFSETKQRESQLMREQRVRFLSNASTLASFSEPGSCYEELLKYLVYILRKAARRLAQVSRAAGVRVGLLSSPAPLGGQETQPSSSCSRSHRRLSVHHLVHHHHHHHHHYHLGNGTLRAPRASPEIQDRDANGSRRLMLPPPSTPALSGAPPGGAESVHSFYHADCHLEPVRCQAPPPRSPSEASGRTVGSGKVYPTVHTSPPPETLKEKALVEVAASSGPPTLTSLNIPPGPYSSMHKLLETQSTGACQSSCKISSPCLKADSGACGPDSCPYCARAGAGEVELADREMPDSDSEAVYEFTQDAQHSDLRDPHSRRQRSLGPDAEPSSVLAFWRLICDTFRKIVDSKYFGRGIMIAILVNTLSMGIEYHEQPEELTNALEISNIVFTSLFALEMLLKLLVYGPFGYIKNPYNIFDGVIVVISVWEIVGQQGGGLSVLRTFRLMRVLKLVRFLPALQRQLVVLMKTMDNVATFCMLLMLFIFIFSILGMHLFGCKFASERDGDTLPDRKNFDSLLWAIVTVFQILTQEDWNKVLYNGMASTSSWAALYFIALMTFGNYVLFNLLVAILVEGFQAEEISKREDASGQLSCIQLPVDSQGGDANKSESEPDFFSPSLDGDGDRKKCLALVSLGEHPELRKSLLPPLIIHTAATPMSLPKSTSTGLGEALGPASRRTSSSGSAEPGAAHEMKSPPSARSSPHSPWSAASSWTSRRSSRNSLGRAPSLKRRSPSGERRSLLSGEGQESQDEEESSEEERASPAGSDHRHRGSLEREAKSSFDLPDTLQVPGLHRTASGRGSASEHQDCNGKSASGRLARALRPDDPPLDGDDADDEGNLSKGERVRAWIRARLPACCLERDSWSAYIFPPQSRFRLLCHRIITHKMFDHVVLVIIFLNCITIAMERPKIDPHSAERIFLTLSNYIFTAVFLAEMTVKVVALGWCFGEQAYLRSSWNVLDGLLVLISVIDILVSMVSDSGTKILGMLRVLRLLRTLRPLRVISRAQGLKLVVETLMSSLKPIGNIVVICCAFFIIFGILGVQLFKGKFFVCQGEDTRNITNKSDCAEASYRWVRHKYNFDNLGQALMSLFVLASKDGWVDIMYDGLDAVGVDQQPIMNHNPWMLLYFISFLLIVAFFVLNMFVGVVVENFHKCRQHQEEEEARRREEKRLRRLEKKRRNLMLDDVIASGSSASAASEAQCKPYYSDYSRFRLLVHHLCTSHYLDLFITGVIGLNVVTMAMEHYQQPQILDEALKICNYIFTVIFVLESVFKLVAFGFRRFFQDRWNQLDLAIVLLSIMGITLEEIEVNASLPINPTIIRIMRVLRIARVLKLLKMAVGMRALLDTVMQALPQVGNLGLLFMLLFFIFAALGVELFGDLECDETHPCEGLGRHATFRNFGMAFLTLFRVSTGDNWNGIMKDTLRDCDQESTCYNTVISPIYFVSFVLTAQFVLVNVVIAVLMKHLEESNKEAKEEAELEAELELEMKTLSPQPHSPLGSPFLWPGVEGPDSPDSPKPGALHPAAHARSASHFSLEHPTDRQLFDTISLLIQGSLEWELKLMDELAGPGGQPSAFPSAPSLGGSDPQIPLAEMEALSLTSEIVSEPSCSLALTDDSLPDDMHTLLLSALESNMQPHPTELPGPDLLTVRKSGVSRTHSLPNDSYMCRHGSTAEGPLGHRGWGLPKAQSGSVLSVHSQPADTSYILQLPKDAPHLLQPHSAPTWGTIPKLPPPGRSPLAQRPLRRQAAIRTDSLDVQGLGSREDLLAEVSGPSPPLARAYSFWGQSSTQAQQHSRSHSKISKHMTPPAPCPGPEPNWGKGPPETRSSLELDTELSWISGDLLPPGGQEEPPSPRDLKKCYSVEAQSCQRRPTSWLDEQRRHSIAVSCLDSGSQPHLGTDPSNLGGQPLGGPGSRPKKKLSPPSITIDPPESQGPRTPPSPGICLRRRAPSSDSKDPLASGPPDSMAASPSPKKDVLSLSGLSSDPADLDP
Chain of Voltage-gated inwardly rectifying potassium channel KCNH2 (Q12809 whole entry): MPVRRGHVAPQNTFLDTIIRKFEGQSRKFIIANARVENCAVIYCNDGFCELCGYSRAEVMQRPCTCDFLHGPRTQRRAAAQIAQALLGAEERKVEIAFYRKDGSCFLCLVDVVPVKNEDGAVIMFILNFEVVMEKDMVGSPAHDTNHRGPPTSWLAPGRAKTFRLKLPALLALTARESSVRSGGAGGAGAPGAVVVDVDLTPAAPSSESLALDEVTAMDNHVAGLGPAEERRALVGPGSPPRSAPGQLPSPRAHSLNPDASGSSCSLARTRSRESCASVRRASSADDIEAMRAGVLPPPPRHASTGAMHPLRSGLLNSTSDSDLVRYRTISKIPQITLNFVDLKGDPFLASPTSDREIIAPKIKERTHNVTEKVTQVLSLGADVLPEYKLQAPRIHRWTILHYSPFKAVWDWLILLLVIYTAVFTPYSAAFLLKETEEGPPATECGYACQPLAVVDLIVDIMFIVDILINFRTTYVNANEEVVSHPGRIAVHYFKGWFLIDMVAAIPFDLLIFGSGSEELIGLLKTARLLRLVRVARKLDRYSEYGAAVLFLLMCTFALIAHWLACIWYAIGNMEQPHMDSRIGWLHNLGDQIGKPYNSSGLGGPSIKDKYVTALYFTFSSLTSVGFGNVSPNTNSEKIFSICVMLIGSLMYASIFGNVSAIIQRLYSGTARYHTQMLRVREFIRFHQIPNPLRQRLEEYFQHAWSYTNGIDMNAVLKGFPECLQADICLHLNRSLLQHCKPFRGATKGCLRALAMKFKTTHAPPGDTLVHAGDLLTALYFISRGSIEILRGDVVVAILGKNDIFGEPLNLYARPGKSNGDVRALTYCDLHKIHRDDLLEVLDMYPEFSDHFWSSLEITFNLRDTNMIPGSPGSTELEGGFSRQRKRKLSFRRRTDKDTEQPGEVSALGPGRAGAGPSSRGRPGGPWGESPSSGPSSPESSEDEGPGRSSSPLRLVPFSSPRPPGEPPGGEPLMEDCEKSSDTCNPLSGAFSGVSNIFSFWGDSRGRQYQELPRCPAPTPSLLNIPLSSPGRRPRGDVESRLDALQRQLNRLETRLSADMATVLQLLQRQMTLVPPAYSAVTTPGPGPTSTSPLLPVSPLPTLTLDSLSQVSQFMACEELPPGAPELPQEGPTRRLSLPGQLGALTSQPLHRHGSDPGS

SMILES: COC(=O)C(CCCN1CCN(Cc2cccc(C)c2)CC1)(c1ccc(Br)cc1)C(C)C (stereo not drawn)
inhibition [1]: 94.9%

SMILES: COC(=O)C(CCCN(C)CCCc1nc2cc(C)c(C)cc2[nH]1)(c1ccc(Br)cc1)C(C)C (stereo not drawn)
inhibition [2]: 94.2%

SMILES: COC(=O)C(CCCN1CCN(Cc2cccc(C(F)(F)F)c2)CC1)(c1ccc(Br)cc1)C(C)C (stereo not drawn)
inhibition [1]: 93%
IC50 [3]: 280 nM

SMILES: COC(=O)C(CCCN(C)CCCc1nc2cc(OC)ccc2[nH]1)(c1ccc(Br)cc1)C(C)C (stereo not drawn)
inhibition [1]: 94.5%

SMILES: COC(=O)C(CCCN(C)CCCc1nc2ccccc2[nH]1)(c1ccc(OC)cc1)C(C)C (stereo not drawn)
inhibition [1]: 93.5%

SMILES: COC(=O)C(CCCN1CCN(c2ccccc2OC)CC1)(c1ccc(Br)cc1)C(C)C (stereo not drawn)
inhibition [1]: 94.1%
IC50 [3]: 95 nM

SMILES: CCOC(=O)C(CCCN1CCN(Cc2ccc(OC)cc2)CC1)(c1ccccc1)C(C)C (stereo not drawn)
inhibition [1]: 96.3%

SMILES: COC(=O)C(CCCN1CCN(Cc2ccccc2F)CC1)(c1ccc(Br)cc1)C(C)C (stereo not drawn)
inhibition [1]: 90.4%

SMILES: COC(=O)C(CCCN(C)CCCc1nc2ccccc2[nH]1)(c1ccc(Br)cc1)C(C)C (stereo not drawn)
inhibition [4]: 0%
Kp [5]: 0.17
Tmax [6]: 1 h
IC50 [7]: 8.17 nM
inhibition [1]: 96.9%
half-life [8]: 1 h
AUC(0-t) [9]: 973 ng·h/mL
Kp [10]: 0.25
Cmax [11]: 274 ng/mL
Selectivity Index [12]: > 1000
Ratio IC50 [13]: 21.8
IC50 [14]: 178 nM
Tmax [15]: 1 h
Cmax [16]: 1620 ng/mL
AUC(0-t) [17]: 3900 ng·h/mL

SMILES: CCOC(=O)C(CCCN(C)CCCc1nc2ccccc2[nH]1)(c1ccccc1)C(C)C (stereo not drawn)
inhibition [1]: 98.3%

SMILES: CCOC(=O)C(CCCN1CCN(Cc2ccc(F)cc2)CC1)(c1ccccc1)C(C)C (stereo not drawn)
inhibition [1]: 94%

Now from value to compound:

inhibition [1]: 91.4%
SMILES: CCOC(=O)C(CCCN(C)CCCc1nc2cc(C)c(C)cc2[nH]1)(c1ccccc1)C(C)C (stereo not drawn)

inhibition [1]: 95.1%
SMILES: COC(=O)C(CCCN1CCN(Cc2ccc(OC)c(OC)c2OC)CC1)(c1ccc(Br)cc1)C(C)C (stereo not drawn)

inhibition [1]: 91.7%
SMILES: COC(=O)C(CCCN(C)CCCc1nc2cc(OC)ccc2[nH]1)(c1ccc(OC)cc1)C(C)C (stereo not drawn)

inhibition [1]: 96.5%
SMILES: COC(=O)C(CCCN1CCN(Cc2ccc(F)cc2)CC1)(c1ccc(Br)cc1)C(C)C (stereo not drawn)

inhibition [1]: 89.3%
SMILES: COC(=O)C(CCCN1CCN(Cc2cccc(F)c2)CC1)(c1ccc(Br)cc1)C(C)C (stereo not drawn)

inhibition [1]: 96%
SMILES: COC(=O)C(CCCN1CCN(Cc2ccc(OC)cc2)CC1)(c1ccc(Br)cc1)C(C)C (stereo not drawn)
